T cell HTS = T cell immune modulation candidate. 2C CD8+ T cell-vesicle binding, flow cytometry; active compounds read low. response (vesicle binding), % at 7 µM. 0.068% of 330,000 active. AID 2052;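 active = response, share of CD8 T cells binding vesicles, and their 90th percentile fluorescence all below set limits, cut at about 80% in these data, passing the limit was not always enough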;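 note: values below 100% mean blocked vesicle binding to the CD8+ T cells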
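Test system: purified 2C TCR transgenic mouse naive CD8+ T cells. Probe or stimulus: QL9-peptide-loaded Drosophila micro-vesicles bearing Ld, ICAM-1 and B7-1. Incubation: binding step 1.5 h, 37 °C, antibody labelling 20 min, ice. Measured by: flow cytometry of vesicle-bound cells.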
Rtt109 Vps75 = inhibitors of Candida albicans Rtt109/Vps75 histone acetyltransferase; purified Rtt109/Vps75, ThioGlo CoA-SH fluorescence, 4 h; inhibition, % at 34.9 µM; 0.16% of 330,000 active; AID 540336;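 active = inhibition of at least 50% in every replicate; inconclusive = best replicate reaches 50% inhibition but some replicates fall short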
GASC-1 inh = inhibitors of human GASC-1 (JMJD2C) demethylase. Q9H3R0. GST-JMJD2C(1-420) H3K9me3 demethylation, DELFIA europium. inhibition, % at 2.35 µM. 0.069% of 330,000 active. AID 2099;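 active = more than half of a compound's replicate wells show inhibition beyond 50%, single wells judged on their own value; inconclusive = some, but no more than half, of replicates pass 50% inhibition; inactive = no replicate passes 50% inhibition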;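 note: signal counts dimethyl H3K9 product captured on neutravidin plate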
Target sequence (Q9H3R0 1-420 limits assumed): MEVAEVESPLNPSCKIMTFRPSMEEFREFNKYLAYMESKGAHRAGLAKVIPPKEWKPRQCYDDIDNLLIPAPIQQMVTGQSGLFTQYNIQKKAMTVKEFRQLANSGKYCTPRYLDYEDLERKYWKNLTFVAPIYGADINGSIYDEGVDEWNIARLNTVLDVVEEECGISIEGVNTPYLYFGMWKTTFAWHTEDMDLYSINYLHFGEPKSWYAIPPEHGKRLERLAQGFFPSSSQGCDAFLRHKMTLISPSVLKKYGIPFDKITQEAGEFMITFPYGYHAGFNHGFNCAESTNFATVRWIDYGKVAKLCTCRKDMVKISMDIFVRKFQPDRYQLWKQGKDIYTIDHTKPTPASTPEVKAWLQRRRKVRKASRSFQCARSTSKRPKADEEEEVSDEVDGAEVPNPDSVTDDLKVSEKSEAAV
NR3A LBD binder = modulates the human NR3A ligand-binding domain; NR3A LBD differential scanning fluorimetry, Tm shift; 0% = protein alone, 100% = glycine-bound protein; Tm shift relative to glycine control, % at 25 µM; 2.5% of 340,000 active;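 active = melting temperature shift of at least 10% of the positive control shift, at one fixed dose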
Large screens that a line does not name were inactive. Shown are actives, neighbours in structure and some others; about 2.8% of the full set was active somewhere.

O=C(NC(=S)Nc1cc(-c2nc3ccccc3[nH]2)ccc1Cl)c1ccc2c(c1)OCO2	NR3A LBD binder 18.2
O=C(CN1C(=O)NC2(CCCC2)C1=O)N1CCN(c2ccccc2O)CC1	none
COCCN(C(=O)COC(=O)Cc1cccc(OC)c1)c1c(N)n(CC(C)C)c(=O)[nH]c1=O	none
CC1CN=C(c2cccn2Cc2ccc(F)cc2Cl)O1 (stereo not given)	NR3A LBD binder 12
O=C(CSc1nnc(-c2ccc3c(c2)OCO3)n1-c1ccccc1)c1ccccc1	NR3A LBD binder 16.4
CCN(C(=O)COC(=O)c1[nH]c(=O)[nH]c(=O)c1N)c1ccccc1	none
CN(CC(=O)Nc1ccc(Cl)c(C(F)(F)F)c1)C(=O)Cc1c[nH]c2ccccc12	NR3A LBD binder 12
CCOc1ccc(C(C(=O)NC2CCCC2)N(C(=O)c2snc(C(N)=O)c2N)c2cccc(O)c2)cc1 (stereo not given)	none
CN(CC(=O)Nc1ccc(F)cc1)S(=O)(=O)c1ccc2c(c1)c(=O)n(C)c(=O)n2C	NR3A LBD binder 10.5
Cc1cc(C)cc(NC(=O)Nc2ccc3c(c2)CCC3)c1	NR3A LBD binder 12
O=C(NCCNC(=O)c1ccc(Cl)cc1Cl)c1ccco1	none
CCOc1ccccc1NC(=O)c1cc(C(=O)c2cc(Br)ccc2O)coc1=N	NR3A LBD binder 25
C/C(=N\NC(=O)c1nnn(-c2nonc2N)c1CSc1ccc(Cl)cc1)c1cccnc1	none
O=C1Nc2ccccc2/C1=C/C(=O)c1cccs1	none
COc1ccc(-c2c(C)c3cc(O)ccc3oc2=O)cc1OC	NR3A LBD binder 42
CC12CCC(=O)N1C(C(=O)Nc1ccc(Cl)c(S(=O)(=O)N3CCCCC3)c1)CS2 (stereo not given)	none
COc1cc(OC)cc(N(C(=O)c2ccco2)C(C(=O)NC2CCCC2)c2ccc(N(C)C)cc2)c1 (stereo not given)	none
O=C(OCc1nc(-c2ccccc2Cl)no1)c1ccco1	none
Cc1n[nH]c(C)c1S(=O)(=O)N1CCC(C(=O)O)CC1	none
O=C(N/N=C/C(Cl)=C\c1ccccc1)c1cccs1	NR3A LBD binder 13.2
CC(=O)c1c(C)[nH]c(C(=O)COC(=O)c2ccc(C)s2)c1C	none
Cc1ccccc1-c1cc(C(=O)O)nn1CC1CC(c2cccc([N+](=O)[O-])c2)=NO1 (stereo not given)	none
CCOC(=O)N1CCN(c2ccc(F)cc2[N+](=O)[O-])CC1	NR3A LBD binder 23
C/C(N)=C(/C#N)C(=O)COC(=O)c1cc(-c2ccc(Br)cc2)nc2ccccc12	NR3A LBD binder 18
O=C(CN1C(=O)NC(Cc2c[nH]c3ccccc23)C1=O)Nc1cccc(S(=O)(=O)N2CCCCCC2)c1 (stereo not given)	NR3A LBD binder 16
O=C(/C=C/c1cccc([N+](=O)[O-])c1)Nc1cccc(NC(=O)c2ccco2)c1	NR3A LBD binder 27
CCOC(=O)c1sc2nc(-c3cccnc3)ccc2c1N	NR3A LBD binder 19.6
COCCNC(=O)c1c(CS(=O)(=O)c2ccccc2)noc1C(=O)NCc1ccccc1	none (no result: T cell HTS)
Nc1ccc(N(CCO)CCO)cc1	none
CC(C)=CCc1c2c(c3occ(-c4ccc(O)c(O)c4)c(=O)c3c1O)C=CC(C)(C)O2	NR3A LBD binder 27 (no result: T cell HTS, GASC-1 inh)
O=C(Nc1cccc([N+](=O)[O-])c1)c1cc2ccccc2cc1O	NR3A LBD binder 27 (no result: Rtt109 Vps75)
O=C1N[C@@H](Cc2c[nH]c3ccccc23)COC(=O)[C@@H](Cc2ccc(F)cc2)CC/C=C/C[C@@H]1CC(=O)N(CCO)Cc1ccccc1	none (no result: GASC-1 inh)
O=C(CSc1nc2ccccc2[nH]1)Nc1nc(-c2ccc(Br)cc2)cs1	NR3A LBD binder 35
CC(C)c1cc(C(=O)NNC(=S)NCc2ccco2)c(O)c(C(C)C)c1	NR3A LBD binder 19
Cc1cccc(S(=O)(=O)N(CC(=O)Nc2ccccc2C)Cc2ccco2)c1	NR3A LBD binder 11
COc1cccc(C(=O)COC(=O)COc2c(C)cc(C)cc2C)c1	none
COC(=O)/C(C#N)=C/c1c(Oc2cc(C)cc(C)c2)nc2c(C)cccn2c1=O	NR3A LBD binder 13
COc1cc(C(=O)Nc2nc(-c3cc(C)ccc3C)c(C)s2)ccc1OCC(=O)Nc1ccc(F)cc1	none
COc1ccc(C(=O)N/N=C/c2ccc(OC)c(OS(=O)(=O)c3ccccc3)c2)cc1	NR3A LBD binder 13 (no result: Rtt109 Vps75)
CCOC(=O)C1CCCN(C(=O)c2cccc(S(=O)(=O)N(Cc3ccccc3)c3ccccc3OC)c2)C1 (stereo not given)	none
CN(Cc1ccccc1)C(=O)c1ccc(NC(=O)Cc2ccc(NC(=O)C3CCCN(C(=O)c4ccccc4)C3)cc2)cc1 (stereo not given)	none (no result: T cell HTS, GASC-1 inh)
Clc1ccc2c(NCc3ccccn3)ccnc2c1	none
C=C1CC(Cn2cc(Br)c(=O)[nH]c2=O)(c2ccc(-c3ccccc3)cc2)OC1=O (stereo not given)	none (no result: T cell HTS, GASC-1 inh)
CCOC(=O)C1CCN(C(=O)c2ccc(C)c(S(=O)(=O)N3CCCC3)c2)CC1	NR3A LBD binder 11
Cc1ccc(NS(=O)(=O)c2cc(C(=O)NCCCN(C)C)ccc2Cl)cc1Cl	none (no result: T cell HTS, GASC-1 inh)
O=C(Nc1ccc(F)cc1)Nc1ccc(NC(=O)c2ccccc2O)cc1	NR3A LBD binder 32 (no result: Rtt109 Vps75)
Cc1cccc(C)c1NC(=O)CN(C)C(=O)Cc1cccc(C(F)(F)F)c1	NR3A LBD binder 12
CCOC(=O)Cn1c(=NC(=O)c2cc(-c3cccs3)nc3ccccc23)sc2cc(S(N)(=O)=O)ccc21	NR3A LBD binder 26.1
O=C(Nc1ccc2c(c1)OCO2)Nc1ccc(Cl)cc1Cl	NR3A LBD binder 34.2
C[C@H](CO)N1C[C@H](C)[C@@H](CN(C)S(C)(=O)=O)Oc2c(NC(=O)c3ccncc3)cccc2C1=O	none (no result: GASC-1 inh)
CC(=O)c1ccc(NC(=S)N(C)C2CCN(C)CC2)cc1	NR3A LBD binder 19.6
Nc1cccc2c1C(=O)c1ccc(Cl)cc1C2=O	none (no result: T cell HTS, GASC-1 inh)
Cc1nc(NC(=O)CSc2ccc(-c3nc4ccccc4[nH]3)cn2)sc1C	NR3A LBD binder 20
C=C[C@@H](C)N(Cc1ccc(OC)cc1)S(=O)(=O)N(Cc1ccccc1)[C@H](C=C)C(C)C	none
O=C(NCC(=O)N1CCOCC1)c1ccc(Cl)c(Cl)c1	none
CNC(=O)C1CC(=O)N(c2ccc(OCC(=O)Nc3ccc(OC)cc3)cc2)C1 (stereo not given)	none
CCOC(=O)c1c(C)n(C)c2cc(-c3cccc(C(F)(F)F)c3)c(O)cc12	NR3A LBD binder 13
CN(C)S(=O)(=O)c1ccc2nnn(OCC(=O)NC34CC5CC(CC(C5)C3)C4)c2c1	NR3A LBD binder 12
COc1cccc(-c2csc(N3CCN(C(=S)Nc4ccccc4)CC3)n2)c1	none
CCNC(=O)c1ccc2c(c1)S(=O)(=O)c1ccccc1C2=O	GASC-1 inh 51
COc1ccc(NC(=O)c2cc(C3CC3)nc3c2cnn3C(C)C)cc1OC	none
Cn1c(SCC(=O)Nc2sccc2C(N)=O)nc2ccccc2c1=O	NR3A LBD binder 35
CCOC(=O)CSc1ccc(-c2nc3ccccc3[nH]2)cn1	none
Cc1ccccc1C(=O)Nc1ccc(C(=O)O)cc1NC(=O)c1ccccc1C	none (no result: Rtt109 Vps75)
O=[N+]([O-])c1ccc(Nc2nc(N/N=C/c3cccc(F)c3)nc(N3CCCC3)n2)cc1	NR3A LBD binder 24.6
COCCCNC(=O)Cn1cnc2sc(C)c(S(=O)(=O)N3CCN(c4ncccn4)CC3)c2c1=O	none

Compound activity: PubChem BioAssay, several laboratories
